Molecules are shown by their SMILES.

Usually IC50 stands for the concentration that inhibits the measured activity by half.

The target in the test is T1, Nitric oxide synthase, inducible (Mus musculus, UniProt P29477).
T1 sequence (P29477 whole entry): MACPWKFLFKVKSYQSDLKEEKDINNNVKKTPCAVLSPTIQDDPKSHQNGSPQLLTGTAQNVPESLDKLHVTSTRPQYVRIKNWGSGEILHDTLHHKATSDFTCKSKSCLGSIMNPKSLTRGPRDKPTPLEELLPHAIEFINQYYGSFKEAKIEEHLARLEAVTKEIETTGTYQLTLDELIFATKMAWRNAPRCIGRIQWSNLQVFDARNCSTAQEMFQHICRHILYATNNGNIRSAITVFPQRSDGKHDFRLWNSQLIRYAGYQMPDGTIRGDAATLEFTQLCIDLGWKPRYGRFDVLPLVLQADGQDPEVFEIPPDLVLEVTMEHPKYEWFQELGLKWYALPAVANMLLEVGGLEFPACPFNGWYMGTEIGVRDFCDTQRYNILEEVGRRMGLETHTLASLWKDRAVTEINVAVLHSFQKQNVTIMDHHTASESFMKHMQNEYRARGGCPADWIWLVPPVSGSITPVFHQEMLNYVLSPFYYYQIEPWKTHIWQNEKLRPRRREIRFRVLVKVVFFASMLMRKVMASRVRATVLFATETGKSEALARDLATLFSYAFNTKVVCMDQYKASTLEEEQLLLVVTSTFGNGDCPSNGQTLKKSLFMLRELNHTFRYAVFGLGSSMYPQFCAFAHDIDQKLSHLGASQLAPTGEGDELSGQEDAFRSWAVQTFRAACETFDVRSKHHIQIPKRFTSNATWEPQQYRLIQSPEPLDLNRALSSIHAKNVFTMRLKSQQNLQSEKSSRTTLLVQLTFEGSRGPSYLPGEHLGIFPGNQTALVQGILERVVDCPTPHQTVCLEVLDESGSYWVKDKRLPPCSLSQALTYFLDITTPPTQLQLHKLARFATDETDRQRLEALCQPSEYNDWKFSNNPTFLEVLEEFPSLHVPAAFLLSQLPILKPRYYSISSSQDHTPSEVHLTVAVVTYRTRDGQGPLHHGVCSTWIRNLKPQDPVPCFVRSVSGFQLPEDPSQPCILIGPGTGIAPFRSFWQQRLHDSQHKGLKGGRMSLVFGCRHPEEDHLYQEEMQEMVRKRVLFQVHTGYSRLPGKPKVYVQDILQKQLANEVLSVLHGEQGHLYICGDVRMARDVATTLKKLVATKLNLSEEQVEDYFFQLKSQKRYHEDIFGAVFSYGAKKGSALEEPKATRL
The experiment in a line: Inhibition of iNOS induction in mouse RAW264.7 cells assessed as NO production. The procedure, abridged: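 RAW 264.7 cells seeded at 8 × 10⁴ per well in DMEM/10% FBS and grown 2 days. Then exposed to LPS with compound or DMSO for 20 h. Supernatant nitrite measured by Griess reaction (sulfanilamide/NED) at 550 nm minus 620 nm background, quantified against a sodium nitrite standard curve. At least four experiments in triplicate.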
Turning to `Oc1ccc(C2CC(c3cccs3)=NN2c2ccc(Br)cc2)cc1` (stereo not given), the IC50 was 3.4 µM.

With `COc1cc(C=CC(=O)CC(=O)C=Cc2ccc(O)c(OC)c2)ccc1O`, the IC50 amounted to 0.8 µM.

Regarding `CC(C)(C)C1=NN(c2cccc(Cl)c2)C(c2ccc(F)c(O)c2)C1` (stereo not given), the concentration for half-maximal inhibition (IC50) was determined as 4.6 µM.

As to `CC(C)(C)C1=NN(c2ccc(Cl)cc2)C(c2ccc(O)cc2)C1` (stereo not given), the IC50 came out at 7.5 µM.

For the molecule `Oc1ccc(C2CC(c3cccs3)=NN2c2ccc(C(F)(F)F)cc2)cc1` (stereo not given), the IC50 turned out to be 2.4 µM.
